This passage reports GI50 results from ChEMBL document CHEMBL4425191, “Design, synthesis and biological evaluation of photoaffinity probes of antiangiogenic homoisoflavonoids” (2016).

What all share (assay type): functional
The test system of one test is Y79. Nature of the test: Antiproliferative activity against human Y79 cells after 48 hrs by alamar blue based fluorescence assay. The note with it: Y79, 48 h. Background: Resazurin is reduced to fluorescent resorufin, in cell work by metabolically active cells.
Test [1] in a line: Antiproliferative activity against human HREC cells after 48 hrs by alamar blue based fluorescence assay. The gist of the method: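 Human retinal microvascular endothelial cells at passages 5–8, 2,500 per well, rested 24 h, then given test compound (0.5 nM–500 µM) for 48 h. Proliferation was read by alamarBlue 4 h after addition (ex 560, em 590 nm) and dose-response fitted against DMSO control. GI50 <100 µM was recorded only if ≥50% reduction occurred at the highest concentration.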

A short description of test [2]: Antiproliferative activity against human 92-1 cells after 48 hrs by alamar blue based fluorescence assay.
The subject of the next test is HUVEC. Nature of the test: Antiproliferative activity against human HUVEC cells after 48 hrs by alamar blue based fluorescence assay. The gist of the method:
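HUVECs, passages 5–8, cultured in EGM-2 (EBM plus growth-factor bullet kit, 2% FBS). 2,500 cells were seeded 24 h, then incubated 48 h with compound at 0.5 nM–500 µM. alamarBlue was added and fluorescence read 4 h later at 560/590 nm; curves were fitted versus DMSO. GI50 <100 µM was listed only for ≥50% reduction at the top dose.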

The next test has as its system ARPE-19. Put plainly: Antiproliferative activity against human ARPE19 cells after 48 hrs by alamar blue based fluorescence assay. As to conditions: ARPE-19, 48 h. The gist of the method: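 ARPE19 cells grown in Ham's F-10 with 10% FBS and 1% pen-strep; 2,500 cells/well settled 24 h, then 48 h compound treatment over 0.5 nM–500 µM. alamarBlue fluorescence (560/590 nm) was read after 4 h; curves were fitted relative to DMSO. GI50 <100 µM was reported only where the highest concentration cut cell number by ≥50%.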

The structures appear in SMILES notation.

As to `COc1ccc(CC2COc3cc(OC)c(OC)c(OC)c3C2=O)cc1NC(=O)[C@H](Cc1ccc(OCCCC(=O)O)cc1)NC(=O)OC(C)(C)C` (stereo not given in full), the GI50 in the test with Y79 is more than 100 µM; in test [1], 7.9 nM; in test [2], more than 100 µM; in the test on HUVEC it was 22 µM; with ARPE-19, more than 100 µM.
Regarding `COc1ccc(CC2COc3cc(OC)c(OC)c(OC)c3C2=O)cc1OC(=O)[C@H](Cc1ccc(OCC(=O)NCCCOc2ccc(C(=O)c3ccc(OCc4cn(CCOCCOCCOCCNC(=O)CCCC[C@@H]5SC[C@@H]6NC(=O)N[C@@H]65)nn4)cc3)cc2)cc1)NC(=O)OC(C)(C)C` (stereo not given in full), the GI50 with Y79 was more than 100 µM; in test [1], 210 nM; in test [2], more than 100 µM; in the test with HUVEC, 0.44 µM; in the test on ARPE-19 it was more than 100 µM.
`COc1ccc(CC2COc3cc(OC)c(OC)c(OC)c3C2=O)cc1NC(=O)[C@H](Cc1ccc(OCCCC(=O)NCCCOc2ccc(C(=O)c3ccc(OCc4cn(CCOCCOCCOCCNC(=O)CCCC[C@@H]5SC[C@@H]6NC(=O)N[C@@H]65)nn4)cc3)cc2)cc1)NC(=O)OC(C)(C)C` (stereo not given in full): the GI50 was more than 100 µM with Y79; 42000 nM in test [1]; more than 100 µM in test [2]; more than 100 µM in the test on HUVEC; more than 100 µM in the test with ARPE-19.
Turning to `COc1ccc(CC2COc3cc(OC)c(OC)c(OC)c3C2=O)cc1OC(=O)[C@H](Cc1ccc(OCC(=O)O)cc1)NC(=O)OC(C)(C)C` (stereo not given in full), the GI50 in the test on Y79 is more than 100 µM; in test [1], 47 nM; in test [2], more than 100 µM; in the test on HUVEC, 0.012 µM; with ARPE-19 it was more than 100 µM.
On to `COc1ccc(CC2COc3cc(OC)c(OC)c(OC)c3C2=O)cc1OCC(=O)NCCCOc1ccc(C(=O)c2ccc(OCc3cn(CCOCCOCCOCCNC(=O)CCCC[C@@H]4SC[C@@H]5NC(=O)N[C@@H]54)nn3)cc2)cc1` (stereo not given in full), for which the GI50 in the test on Y79 was more than 100 µM; in test [1] it was 72 nM; in test [2] it was more than 100 µM; with HUVEC, more than 100 µM; in the test on ARPE-19, more than 100 µM.
On to `COc1ccc(CC2COc3cc(OCCCC(=O)NCCCOc4ccc(C(=O)c5ccc(OCc6cn(CCOCCOCCOCCNC(=O)CCCC[C@@H]7SC[C@@H]8NC(=O)N[C@@H]87)nn6)cc5)cc4)c(OC)c(OC)c3C2=O)cc1OC(=O)[C@H](Cc1ccccc1)NC(=O)OC(C)(C)C` (stereo not given in full), for which the GI50 was more than 100 µM in the test with Y79; 44000 nM in test [1]; more than 100 µM in test [2]; more than 100 µM in the test with HUVEC; more than 100 µM in the test with ARPE-19.

Broadly, the GI50 is the concentration that inhibits growth by half.
